These results are taken from ChEMBL document CHEMBL2034924, “Optimization of a Potent, Orally Active S1P1 Agonist Containing a Quinolinone Core” (ACS Med Chem Lett, 2012).

The target in data set [1] is T1, Sphingosine 1-phosphate receptor 1 (Homo sapiens, UniProt P21453). Description: Agonist activity at human S1P1 receptor expressed in human U2OS cells co-expressing eGFP assessed as receptor internalization after 1 hr. The format is functional, cell-based. In short, it runs like this:
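U2OS cells expressing an hS1P1-GFP fusion protein; the read-out was receptor internalization. EC50 is the molar concentration giving a half-maximal response.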

For data set [2], the target named is T1, Sphingosine 1-phosphate receptor 1. Description: Agonist activity at human S1P1 receptor expressed in human U2OS cells co-expressing eGFP assessed as receptor internalization after 1 hr relative to 1-(4-(6-benzylbenzofuran-2-yl)-3-fluorobenzyl)azetidine-3-carboxylic acid. Format: functional, cell-based.
Data set [3] has as its target T2, Sphingosine 1-phosphate receptor 3 (Homo sapiens, UniProt Q99500). Kind of data set: Agonist activity at human S1P3 receptor expressed in CHO cells coexpressing Gq/i5 G-protein assessed as Ca2+ mobilization after 60 to 90 mins by FLIPR assay. The format is functional, cell-based. The procedure, abridged:
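Ca2+ mobilization in CHO-K1 cells transfected with hS1P3/Gq/i5. EC50 is the molar concentration giving a half-maximal response.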
(A change in cytosolic calcium serves as a functional read-out for many receptors and channels.)

Data set [4] is described as follows: Solubility of the compound in simulated intestinal fluid at pH 6.8 after 2 to 3 days by HPLC analysis. Format: physicochemical.
A short description of data set [5]: Apparent permeability of the compound across pig LLC-PK1 cells. The format is ADME, cell-based, Sus scrofa. In short, it runs like this: (§1)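 Parental porcine proximal tubule LLC-PK1 cell line. Apparent permeability was measured, and the efflux ratio was derived from it.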
Data set [6] in a line: Efflux ratio of permeability in pig LLC-PK1 cells. The format is ADME, cell-based, Sus scrofa. The procedure, abridged: as §1
Data set [7] can be described thus: Plasma protein binding in rat. Format: ADME, cell-free. Particulars: read-out: PPB (converted).
Data set [8] is described as follows: Intrinsic clearance in rat liver microsomes at 1 uM after 30 mins. Format: ADME, Microsome. Particulars: read-out: CLH. On the technique in general: Liver microsomes are a subcellular fraction often used to study metabolism.
The next data set deals with Rattus norvegicus. Kind of data set: Lymphopenic activity in Lewis rat assessed as reduction in peripheral blood lymphocyte counts at 1 mg/kg, po measured 24 hrs post dosing relative to control. Format: functional. Also noted: scale not given: the % may be the effect or the level left. In short, it runs like this:
(§2)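 Female Lewis rats (N = 5/group) received a single oral dose of 1 mg/kg in 20% captisol, 1% HPMC, 1% pluronic F68, pH 2.1 with MSA. Peripheral lymphocyte count is given as percent-of-control reduction versus vehicle at 24 h. Total plasma drug concentration was measured at 24 h. Statistics used ANOVA/Dunnett versus vehicle.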

Data set [9] in a line: (§3) Plasma concentration in Lewis rat at 1 mg/kg, po measured 24 hrs post dosing. The format is ADME, organism-based. Also noted: dose 1 mg/kg, route oral. Particulars: Lewis, plasma. The procedure, abridged:
as §2

In data set [10] the target is T2, Sphingosine 1-phosphate receptor 3. Kind of data set: Agonist activity at human S1P3 receptor expressed in CHO cells coexpressing Gq/i5 G-protein assessed as Ca2+ mobilization at 25 uM after 60 to 90 mins by FLIPR assay. Format: functional, cell-based.
For the next data set, the system named is Plasma. The data set is described as §3. Format: ADME, organism-based. Particulars: in vivo, 24 h, BLD = below limit of detection. Also noted: dose 1 mg/kg, route oral. The procedure, abridged:
as §2

For data set [11], the target named is T2, Sphingosine 1-phosphate receptor 3. Description: Agonist activity at human S1P3 receptor expressed in CHO cells coexpressing Gq/i5 G-protein assessed as Ca2+ mobilization after 60 to 90 mins by FLIPR assay relative to 0.2 uM S1P.

pEC50: −log10 of the molar value. Values after ≈ are worked out from the molar mass of the structure shown.

T2 sequence (Q99500 whole entry): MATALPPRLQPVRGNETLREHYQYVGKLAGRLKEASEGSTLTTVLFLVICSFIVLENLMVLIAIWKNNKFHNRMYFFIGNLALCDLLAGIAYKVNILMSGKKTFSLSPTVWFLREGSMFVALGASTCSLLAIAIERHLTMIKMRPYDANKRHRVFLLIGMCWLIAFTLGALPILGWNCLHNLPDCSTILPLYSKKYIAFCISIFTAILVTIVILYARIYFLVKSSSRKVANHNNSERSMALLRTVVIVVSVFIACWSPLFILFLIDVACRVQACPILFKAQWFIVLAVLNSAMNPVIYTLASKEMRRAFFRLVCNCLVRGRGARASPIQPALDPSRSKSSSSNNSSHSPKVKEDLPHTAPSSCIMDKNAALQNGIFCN
T1 sequence (P21453 whole entry, the tested form may be a part): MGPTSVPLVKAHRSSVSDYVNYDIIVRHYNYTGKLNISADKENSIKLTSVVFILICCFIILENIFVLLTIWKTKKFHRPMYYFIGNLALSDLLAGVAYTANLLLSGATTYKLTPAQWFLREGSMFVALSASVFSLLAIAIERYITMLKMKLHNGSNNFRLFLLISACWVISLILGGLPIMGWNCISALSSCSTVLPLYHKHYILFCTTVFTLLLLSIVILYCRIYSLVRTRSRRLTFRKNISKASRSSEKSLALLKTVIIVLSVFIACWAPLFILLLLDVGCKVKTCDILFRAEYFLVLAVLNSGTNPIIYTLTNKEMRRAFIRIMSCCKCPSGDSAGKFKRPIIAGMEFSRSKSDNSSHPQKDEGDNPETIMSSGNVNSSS

By pEC50 is commonly meant the EC50 on a negative log10 scale, so that one unit is a factor of ten. One may read the solubility as the concentration that dissolves in the medium under given conditions. For orientation: Papp means a coefficient for how fast a substance crosses the barrier. What is called efflux ratio is the permeability from basolateral to apical divided by that in the opposite direction, in the common usage. Regarding `Cn1cc(C(=O)Nc2ccc(-c3ccccc3)c(C(F)(F)F)c2)c(=O)c2ccc(CO)cc21`, the figures for the pEC50 in data set [1] and in data set [3] were 7.74 and below 4.60, respectively. In addition, the Efficacy in data set [2] amounted to 125%. In [4], this compound yielded a solubility of 27 µg/mL (≈ 59.7 µM). Also, the Papp in data set [5] was found to be 2.8 ×10⁻⁶ cm/s. The efflux ratio in data set [6] came out at 1. Besides, the fraction unbound in [7] is 0.076. In addition, in data set [8], the microsomal CLint at 1 µM is below 14 µL/min/mg. Also, the Activity with Rattus norvegicus was -44%; in [10] it was below 10%. In [9], the concentration at 24 h is 65 ng/mL.
Take `Cn1cc(C(=O)Nc2ccc(-c3ccccc3)c(C(F)(F)F)c2)c(=O)c2ccc(CCO)cc21`: the pEC50 in [1] was 8.10; in data set [3] it was below 4.60. Further, in data set [2], the Efficacy worked out at 118%. The compound also displayed a solubility in [4] of 6 µg/mL (≈ 12.9 µM). Also, the Papp in data set [5] was found to be 2.2 ×10⁻⁶ cm/s. The efflux ratio in data set [6] was found to be 1. Besides, the fraction unbound in data set [7] was 0.073. For the same compound, in data set [8], the microsomal CLint at 1 µM is below 14 µL/min/mg. Further, the Activity in the data set on Rattus norvegicus was -48%; in [10], below 10%. The concentration at 24 h in [9] turned out to be 27 ng/mL.
For `Cn1cc(C(=O)Nc2ccc(-c3ccccc3)c(C(F)(F)F)c2)c(=O)c2ccc(C(=O)O)cc21`, the pEC50 in [1] was 7.68; in data set [3] it was below 4.60. The Efficacy in data set [2] came to 98%. This compound also registered a solubility in [4] of 48 µg/mL (≈ 103 µM). In data set [5], the apparent permeability coefficient (Papp) was determined as 3 ×10⁻⁶ cm/s. Further, in [6], the efflux ratio came to 6.7. The fraction unbound in data set [7] was 0.02. In data set [8], the microsomal CLint at 1 µM is below 14 µL/min/mg. Further, the Activity is 4% in the data set on Rattus norvegicus and below 10% in data set [10]. Also, the Cp entry with Plasma is given as “BLD”.
Consider `Cn1cc(C(=O)Nc2ccc(-c3ccccc3)c(C(F)(F)F)c2)c(=O)c2cccc(CO)c21`, for which the results for the pEC50 in data set [1] and in data set [3] were 7.41 and below 4.60, respectively. In addition, the Efficacy in data set [2] stood at 104%. Besides, the Activity in data set [10] was below 10%.
Regarding `Cn1cc(C(=O)Nc2ccc(-c3ccccc3)c(C(F)(F)F)c2)c(=O)c2ccc(CCC(=O)O)cc21`, the pEC50 in [1] was 8.40; in data set [3], 6.03. For the same compound, the Efficacy turned out to be 85% in data set [2] and 82% in data set [11]. For the same compound, the solubility in data set [4] was 200 µg/mL (≈ 404 µM). In addition, the Papp in [5] stood at 1.6 ×10⁻⁶ cm/s. Besides, the efflux ratio in data set [6] came out at 1. In addition, the fraction unbound in data set [7] was 0.022. Further, the microsomal CLint at 1 µM in data set [8] was below 14 µL/min/mg. For the same compound, the Activity with Rattus norvegicus is reported as -25%. For the same compound, the concentration at 24 h in data set [9] was determined as 4 ng/mL.
Turning to `Cn1cc(C(=O)Nc2ccc(-c3ccccc3)c(C(F)(F)F)c2)c(=O)c2cccc(CCO)c21`, the pEC50 in data set [1] is 6.41; in data set [3], below 4.60. Besides, in data set [2], the Efficacy was 106%. The Activity in data set [10] was below 10%.
Take `Cn1cc(C(=O)Nc2ccc(-c3ccccc3)c(C(F)(F)F)c2)c(=O)c2ccc(CN3CC(C(=O)O)C3)cc21`: the pEC50 in [1] was 7.60; in data set [3] it was below 4.60. The Efficacy in data set [2] was determined as 108%. For the same compound, the Activity in [10] is below 10%.
Taken in the same sequence, the figures for `Cn1cc(C(=O)Nc2ccc(-c3ccccc3)c(C(F)(F)F)c2)c(=O)c2ccc(CCCO)cc21` were 7.82, below 4.60, 118% and below 10%.
Take `Cn1cc(C(=O)Nc2ccc(-c3ccccc3)c(C(F)(F)F)c2)c(=O)c2cnccc21`: the pEC50 in data set [3] was below 4.60. The compound also gave a solubility in data set [4] of 5 µg/mL (≈ 11.8 µM). In addition, in data set [7], the fraction unbound is 0.083. For the same compound, in [8], the microsomal CLint at 1 µM is below 14 µL/min/mg. The figures for the Activity (with Rattus norvegicus; in data set [10]) were -64% and below 10%, respectively.
